Experimental data taken from paper PMC3145007 (Journal of the American Chemical Society, 2011).
“Also recorded” adds a separate entry of the source.

Experiments:
[1] = target: T1, PREPL (Mus musculus, UniProt Q8C167); assay: gel-based ABPP IC50 determination with recombinant PREPL and FP-Rh; type: biochemical
[2] = target: PEP (Mus musculus, UniProt Q9QUR6); assay: PEP selectivity assay; type: biochemical; details: 20 μM inhibitor; >20% reduction in PEP activity = cross-reactive
[3] = target: T1, PREPL; assay: in situ ABPP assay in PREPL-transfected Neuro2A cells; type: cell-based; details: 50 μM inhibitor in media
Procedure, shortened: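 Neuro2A cells plated at 1.5 × 10^6 per well and transfected next day with mouse PREPL plasmid by lipofection. Two days later, medium replaced with medium containing test compound for 1.5 h. Cell-permeable FP-alkyne then added (10 μM final) for 1 h. Cells PBS-washed, scraped, lysed by 7 freeze-thaw cycles and spun at 20,000 x g. Lysate at 4 mg/ml clicked with rhodamine-azide/TCEP/ligand/CuSO4 for 1 h, then resolved by SDS-PAGE.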

[4] = in vivo distribution of PREPL inhibitor to brain by LC-MS/MS; details: mouse, 1 mg/kg intraperitoneal, 30 minutes, brain extract, MRM
[5] = target: T1, PREPL; assay: MUGB; type: biochemical
[6] = target: T1, PREPL; assay: competitive gel-based ABPP in PREPL-spiked mouse brain proteome; type: biochemical; details: 50 μM inhibitor, brain proteome 1 mg/mL spiked with 40 nM PREPL, FP-Rh
Procedure, shortened: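 Brain proteome diluted to 1 mg/mL in PBS pH 7.4 and spiked with recombinant His-tagged mouse PREPL (E. coli-expressed, Ni-IMAC purified), with Pluronic at 0.01% final. Test compound or DMSO preincubated 30 min at room temperature. FP-Rh at 0.5 μM final for 15 min, then SDS-loading-buffer quench. Samples run on 10% SDS-PAGE, scanned in-gel for fluorescence, and PREPL bands quantified for labeling extent.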

T1 sequence (Q8C167 88-725): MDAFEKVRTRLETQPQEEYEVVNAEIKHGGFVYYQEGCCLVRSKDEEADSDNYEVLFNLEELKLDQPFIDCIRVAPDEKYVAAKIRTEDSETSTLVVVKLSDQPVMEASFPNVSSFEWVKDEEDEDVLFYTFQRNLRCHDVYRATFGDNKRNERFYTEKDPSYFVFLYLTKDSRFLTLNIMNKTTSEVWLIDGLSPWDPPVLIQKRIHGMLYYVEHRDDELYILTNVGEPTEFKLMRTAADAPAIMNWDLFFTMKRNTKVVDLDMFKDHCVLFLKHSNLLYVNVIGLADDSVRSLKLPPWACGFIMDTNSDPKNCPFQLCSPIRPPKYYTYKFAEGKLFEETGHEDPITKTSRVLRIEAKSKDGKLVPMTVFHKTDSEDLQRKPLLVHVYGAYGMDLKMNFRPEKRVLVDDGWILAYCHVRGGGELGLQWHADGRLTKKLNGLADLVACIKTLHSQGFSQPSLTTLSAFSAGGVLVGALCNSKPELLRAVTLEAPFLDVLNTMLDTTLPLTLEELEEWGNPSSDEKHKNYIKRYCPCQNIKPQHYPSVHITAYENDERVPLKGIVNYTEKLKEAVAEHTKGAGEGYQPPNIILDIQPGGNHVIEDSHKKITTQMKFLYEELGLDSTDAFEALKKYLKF
PEP, sequence (Q9QUR6 whole entry): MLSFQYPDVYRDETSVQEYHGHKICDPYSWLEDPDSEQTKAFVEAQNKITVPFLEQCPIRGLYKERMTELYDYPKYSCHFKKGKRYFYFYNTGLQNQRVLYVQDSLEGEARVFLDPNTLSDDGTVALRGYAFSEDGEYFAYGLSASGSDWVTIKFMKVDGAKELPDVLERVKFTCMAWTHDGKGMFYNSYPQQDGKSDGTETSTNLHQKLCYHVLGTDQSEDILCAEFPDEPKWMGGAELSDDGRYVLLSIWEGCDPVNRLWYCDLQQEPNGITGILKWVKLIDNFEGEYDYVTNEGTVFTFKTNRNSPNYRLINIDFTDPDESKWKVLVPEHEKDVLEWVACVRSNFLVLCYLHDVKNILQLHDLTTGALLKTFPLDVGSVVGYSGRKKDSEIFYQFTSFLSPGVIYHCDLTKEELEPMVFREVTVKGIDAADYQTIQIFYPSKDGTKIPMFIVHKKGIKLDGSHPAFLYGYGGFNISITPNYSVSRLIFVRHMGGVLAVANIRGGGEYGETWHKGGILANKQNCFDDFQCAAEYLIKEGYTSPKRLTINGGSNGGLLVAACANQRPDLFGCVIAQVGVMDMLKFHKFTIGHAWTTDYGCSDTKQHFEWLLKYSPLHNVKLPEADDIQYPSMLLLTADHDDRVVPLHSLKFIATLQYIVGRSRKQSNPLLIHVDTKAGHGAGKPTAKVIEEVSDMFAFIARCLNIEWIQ

CC(C)Cc1[nH]c(=O)c(C#N)c2c1CCC2 [compound 8, 1-isobutyl-3-oxo-3,5,6,7-tetrahydro-2H-cyclopenta[c]pyridine-4-carbonitrile]
IC50 [1]: 3 to 12 µM | crossreactivity against PEP [2]: non-crossreactive | inhibition of PREPL in cells (in situ) [3]: able to cross the cell membrane and inhibit PREPL intracellularly; also recorded: lighter band on the gel | presence in brain / crossing of blood-brain barrier [4]: strong signal; also recorded: able to cross the blood-brain barrier | inhibition of MUGB breakdown by PREPL [5]: inhibited breakdown of MUGB by PREPL | inhibition of PREPL in complex (brain) proteome [6]: able to inhibit PREPL in a complex proteome; also recorded: most potent carbonitrile inhibitor in the brain proteome ABPP assay; also recorded: selectively inhibit PREPL in brain proteomes
